Blank lines part the entries; values can stand above or below the compound they belong to.
How the values were obtained:
Rattus norvegicus [1] = assay: Antiobesity activity in Sprague-Dawley rat assessed as reduction in food intake at 0.03 mg/kg, po measured after 20 hrs; type: functional; design: scale not given: the % may be the effect or the level left
Outline: (§1)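 Male Sprague-Dawley rats, six per group, trained to bar-press for food pellets in operant chambers. Dosed p.o. in 10% DMAC/10% EtOH/10% Cremophor/70% water at 2 ml/kg. Two 20 h sessions starting at dark-cycle onset, 4 h apart. The first session was the baseline used to balance groups. Pellets counted at 1, 2, 4, 8, 12 and 20 h after lock-out. One-way ANOVA with Fisher PLSD.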

Rattus norvegicus [2] = assay: Ex vivo receptor occupancy of CB1 receptor in Sprague-Dawley rat at 3 mg/kg, po measured 6 hrs post dose; type: functional
Outline: (§2)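 Male Sprague-Dawley rats were dosed p.o. (0.03–30 mg/kg, vehicle 10% DMAC/cremophor/ethanol, 2 ml/kg) 1 h before the dark cycle. Brains were taken 6 h post-dose, three per group, frozen and cut into 20 µm cryosections. Sections pre-incubated 30 s, then 6 min with 40 nM [3H]BMS-725519 in chilled HEPES buffer. Nonspecific binding by 5 µM unlabelled BMS-725519. Three 30 s washes. Cerebellar density measured by phosphor imaging (DLU/mm², background-subtracted); occupancy expressed relative to vehicle specific binding.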

Rattus norvegicus [3] = assay: Ex vivo receptor occupancy of CB1 receptor in Sprague-Dawley rat at 10 mg/kg, po measured 6 hrs post dose; type: functional; outline: as §2
Cannabinoid receptor 1 [4] = biological target: T1, Cannabinoid receptor 1 (Rattus norvegicus, UniProt P20272); assay: Displacement of [3H]BMS-725519 from rat brain CB1 receptor after 45 mins by autoradiography
Plasma [5] = assay: Free plasma concentration in Sprague-Dawley rat at 1 mg/kg, po measured 6 hrs post dose; type: ADME, organism-based; design: dose 1 mg/kg, route oral; conditions: in vivo
Rattus norvegicus [6] = assay: Ex vivo receptor occupancy of CB1 receptor in Sprague-Dawley rat at 0.03 mg/kg, po measured 6 hrs post dose; type: functional; outline: as §2
Plasma [7] = assay: Free plasma concentration in Sprague-Dawley rat at 30 mg/kg, po measured 6 hrs post dose; type: ADME, organism-based; design: dose 30 mg/kg, route oral; conditions: in vivo
Plasma [8] = assay: Free plasma concentration in Sprague-Dawley rat at 0.03 mg/kg, po measured 6 hrs post dose; type: ADME, organism-based; design: dose 0.03 mg/kg, route oral; conditions: in vivo
Plasma [9] = assay: Free plasma concentration in Sprague-Dawley rat at 0.1 mg/kg, po measured 6 hrs post dose; type: ADME, organism-based; design: dose 0.1 mg/kg, route oral; conditions: in vivo
Rattus norvegicus [10] = assay: Ex vivo receptor occupancy of CB1 receptor in Sprague-Dawley rat at 30 mg/kg, po measured 6 hrs post dose; type: functional; outline: as §2
Rattus norvegicus [11] = assay: Antiobesity activity in Sprague-Dawley rat assessed as reduction in food intake at 10 mg/kg, po measured after 20 hrs; type: functional; design: scale not given: the % may be the effect or the level left; outline: as §1
[12] = Protein binding in human; type: ADME
Rattus norvegicus [13] = assay: Ex vivo receptor occupancy of CB1 receptor in Sprague-Dawley rat at 0.1 mg/kg, po measured 6 hrs post dose; type: functional; outline: as §2
Cannabinoid receptor 1 [14] = biological target: T2, Cannabinoid receptor 1 (Homo sapiens, UniProt P21554); assay: Displacement of [3H]-SR-141716 from human CB1 receptor
Rattus norvegicus [15] = assay: Ex vivo receptor occupancy of CB1 receptor in Sprague-Dawley rat at 0.3 mg/kg, po measured 6 hrs post dose; type: functional; outline: as §2
Plasma [16] = assay: Free plasma concentration in Sprague-Dawley rat at 10 mg/kg, po measured 6 hrs post dose; type: ADME, organism-based; design: dose 10 mg/kg, route oral; conditions: in vivo
Plasma [17] = assay: Free plasma concentration in Sprague-Dawley rat at 3 mg/kg, po measured 6 hrs post dose; type: ADME, organism-based; design: dose 3 mg/kg, route oral; conditions: in vivo
Rattus norvegicus [18] = assay: Antiobesity activity in Sprague-Dawley rat assessed as reduction in food intake at 1 mg/kg, po measured after 20 hrs; type: functional; design: scale not given: the % may be the effect or the level left; outline: as §1
Plasma [19] = assay: Free plasma concentration in Sprague-Dawley rat at 0.3 mg/kg, po measured 6 hrs post dose; type: ADME, organism-based; design: dose 0.3 mg/kg, route oral; conditions: in vivo
Cannabinoid receptor 2 = Cannabinoid receptor 2 (Homo sapiens, UniProt P34972); assay: Displacement of [3H]-CP55940 from human CB2 receptor
Rattus norvegicus [20] = assay: Ex vivo receptor occupancy of CB1 receptor in Sprague-Dawley rat at 1 mg/kg, po measured 6 hrs post dose; type: functional; outline: as §2
Rattus norvegicus [21] = assay: Antiobesity activity in Sprague-Dawley rat assessed as reduction in food intake at 0.1 mg/kg, po measured after 20 hrs; type: functional; design: scale not given: the % may be the effect or the level left; outline: as §1
Cannabinoid receptor 1 [22] = biological target: T1, Cannabinoid receptor 1; assay: Displacement of [3H]-SR-141716 from rat CB1 receptor
Rattus norvegicus [23] = assay: Antiobesity activity in Sprague-Dawley rat assessed as reduction in food intake at 3 mg/kg, po measured after 20 hrs; type: functional; design: scale not given: the % may be the effect or the level left; outline: as §1
Rattus norvegicus [24] = assay: Antiobesity activity in Sprague-Dawley rat assessed as reduction in food intake at 0.3 mg/kg, po measured after 20 hrs; type: functional; design: scale not given: the % may be the effect or the level left; outline: as §1
Rattus norvegicus [25] = assay: Antiobesity activity in Sprague-Dawley rat assessed as reduction in food intake at 30 mg/kg, po measured after 20 hrs; type: functional; design: scale not given: the % may be the effect or the level left; outline: as §1
Cannabinoid receptor 1 [26] = biological target: T1, Cannabinoid receptor 1; assay: Binding affinity to rat brain CB1 receptor after 90 mins by scintillation counting
Outline: (§3)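 Rat whole-brain or CHO (human CB1) membranes were homogenized in 10 mM HEPES/1 mM EGTA pH 7.4 with protease inhibitors, DTT and sucrose. Centrifuged at 1000 g, then the pellet was taken at 100,000 g and resuspended in 20 mM HEPES, 1 mM EGTA, 1 mM DTT, 1 mM MgCl2. Saturation with increasing [3H]BMS-725519; nonspecific binding by cold BMS-725519. 90 min at room temperature, GF/B filtration, scintillation counting. Kd and Bmax derived.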

Brain [27] = assay: Drug uptake in brain of CB1 receptor knockout mouse at 10 uM; type: ADME, tissue-based; conditions: in vivo
Cannabinoid receptor 1 [28] = biological target: T2, Cannabinoid receptor 1; assay: Binding affinity to human CB1 receptor expressed in CHO cells after 90 mins by scintillation counting; type: cell-based; outline: as §3
Brain [29] = assay: Drug uptake in brain of mouse expressing CB1 receptor at 10 uM; type: ADME, tissue-based; conditions: in vivo

T1 sequence (P20272 whole entry): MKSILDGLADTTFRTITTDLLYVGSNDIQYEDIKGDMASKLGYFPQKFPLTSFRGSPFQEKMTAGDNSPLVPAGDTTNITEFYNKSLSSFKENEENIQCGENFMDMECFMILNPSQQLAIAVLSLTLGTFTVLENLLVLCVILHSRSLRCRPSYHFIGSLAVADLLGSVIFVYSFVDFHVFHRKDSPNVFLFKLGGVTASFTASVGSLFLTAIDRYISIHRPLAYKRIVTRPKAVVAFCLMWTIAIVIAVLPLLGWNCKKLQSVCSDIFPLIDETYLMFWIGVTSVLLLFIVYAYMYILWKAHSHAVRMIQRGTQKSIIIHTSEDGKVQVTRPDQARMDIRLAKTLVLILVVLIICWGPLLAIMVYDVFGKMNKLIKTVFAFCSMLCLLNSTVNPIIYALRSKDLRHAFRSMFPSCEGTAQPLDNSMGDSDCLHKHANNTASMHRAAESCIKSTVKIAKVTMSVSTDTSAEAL
T2 sequence (P21554 whole entry): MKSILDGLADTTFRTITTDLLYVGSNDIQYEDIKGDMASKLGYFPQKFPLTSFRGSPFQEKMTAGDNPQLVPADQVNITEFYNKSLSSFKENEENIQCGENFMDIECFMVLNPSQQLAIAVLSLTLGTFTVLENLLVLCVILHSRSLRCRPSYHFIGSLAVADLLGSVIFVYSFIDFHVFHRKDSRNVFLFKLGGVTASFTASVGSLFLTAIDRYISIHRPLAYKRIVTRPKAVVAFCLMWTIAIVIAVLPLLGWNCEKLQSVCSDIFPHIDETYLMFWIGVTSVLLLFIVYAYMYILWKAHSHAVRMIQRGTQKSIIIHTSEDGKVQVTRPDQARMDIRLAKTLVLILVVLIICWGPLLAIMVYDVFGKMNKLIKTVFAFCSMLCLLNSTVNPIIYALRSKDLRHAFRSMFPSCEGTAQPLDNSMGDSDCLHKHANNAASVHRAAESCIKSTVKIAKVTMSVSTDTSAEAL
Chain of Cannabinoid receptor 2 (P34972 whole entry): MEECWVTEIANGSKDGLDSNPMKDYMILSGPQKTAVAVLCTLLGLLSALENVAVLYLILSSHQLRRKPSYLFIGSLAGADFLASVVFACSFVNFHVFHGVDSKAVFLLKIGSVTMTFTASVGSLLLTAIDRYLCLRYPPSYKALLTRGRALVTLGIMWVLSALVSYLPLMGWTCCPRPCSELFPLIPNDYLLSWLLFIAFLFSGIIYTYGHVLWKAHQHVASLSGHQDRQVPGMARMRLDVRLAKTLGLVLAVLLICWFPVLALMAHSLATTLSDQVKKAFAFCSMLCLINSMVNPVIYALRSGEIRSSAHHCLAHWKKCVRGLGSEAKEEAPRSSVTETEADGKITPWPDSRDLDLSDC

- IC50 (Cannabinoid receptor 1 [4]): 37 nM
- Cp(f) (Plasma [5]): 49.4 nM
- Cp(f) (Plasma [7]): 1047 nM
- Cp(f) (Plasma [8]): 1.5 nM
- Cp(f) (Plasma [9]): 5.4 nM
- fraction unbound [12]: 0.05
- Kd (Cannabinoid receptor 1 [14]): 4.6 nM
- Cp(f) (Plasma [16]): 531 nM
- Cp(f) (Plasma [17]): 112 nM
- Cp(f) (Plasma [19]): 15.3 nM
- Kd (Cannabinoid receptor 2): > 10000 nM
- Kd (Cannabinoid receptor 1 [22]): 12.4 nM
Structure (SMILES): O=c1n(Cc2ccc(C(F)(F)F)nc2)nc2c(-c3ccncc3)c(-c3ccc(Cl)cc3)cnn12
- Activity (Rattus norvegicus [1]): 0%
- Activity (Rattus norvegicus [2]): 55.6%
- Activity (Rattus norvegicus [3]): 64.5%
- Activity (Rattus norvegicus [6]): 12.7%
- Activity (Rattus norvegicus [10]): 74.1%
- Activity (Rattus norvegicus [11]): 67.4%
- Activity (Rattus norvegicus [13]): 14.3%
- Activity (Rattus norvegicus [15]): 20.6%
- Activity (Rattus norvegicus [18]): 23.7%
- Activity (Rattus norvegicus [20]): 29.8%
- Activity (Rattus norvegicus [21]): 0%
- Activity (Rattus norvegicus [23]): 41.5%
- Activity (Rattus norvegicus [24]): 22.3%
- Activity (Rattus norvegicus [25]): 72.5%

- Kd (Cannabinoid receptor 1 [26]): 29.1 nM
- Drug uptake (Brain [27]): Not Active
- Kd (Cannabinoid receptor 1 [28]): 3.95 nM
- Drug uptake (Brain [29]): Active
Structure (SMILES): [3H]c1cc(-c2cnn3c(=O)n(Cc4ccc(C(F)(F)F)nc4[3H])nc3c2-c2ccncc2)ccc1Cl

From ChEMBL document CHEMBL1909595, “Characterization of a novel and selective CB1 antagonist as a radioligand for receptor occupancy studies” (Bioorg Med Chem Lett, 2011)
